# Active and inactive are the calls of the source. No cut-off for these calls is given here.
# Columns and labels:
# [1] = Reversal of induction in BMP2 expression in mouse MC3T3-E1 cells at 1 uM by Western blot in presence of PP2; format: functional, cell-based
# Method in brief: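 Src phosphorylation, ERα nuclear translocation and BMP-2 protein analysed by Western blot with ECL detection. Three independent experiments.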
# Rattus norvegicus = test: Increase in serum BMP2 levels in orally dosed ovariectomized Wistar rat after 10 weeks by ELISA relative to sham operated control; format: functional, organism-based
# Method in brief: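 Ovariectomized rats given indicated doses or estrogen by oral feeding; serum BMP-2 by ELISA 10 weeks after surgery; compared with sham-operated group; n = 8/group, means ± S.D.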
# Osteoblast [2] = test: Effect on annexin A5 gene expression in rat primary osteoblast cells assessed as expression ratio of treated to untreated control by microarray analysis; format: functional
# Osteoblast [3] = test: Effect on procollagen 6 alpha 1 gene expression in rat primary osteoblast cells assessed as expression ratio of treated to untreated control by microarray analysis; format: functional
# Method in brief: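 Resveratrol-treated and vehicle-treated primary osteoblasts were profiled on a mouse osteogenesis-focused cDNA array (GEArray Q series) built to track gene expression during osteogenic differentiation. Each gene's signal in treated cells was expressed as a ratio to untreated control.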
# MG-63 [4] = test: Increase in osteopontin levels in human MG63 cells at 1 uM after 72 hrs by ELISA; format: functional, cell-based
# Method in brief: (§1)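 Cells treated with 1 μm for 72 h; osteocalcin or osteopontin in culture medium by sandwich ELISA, HRP-streptavidin/TMB, 450 nm; percent change versus untreated control.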
# MC3T3-E1 [5] = test: Reversal of increase in ER.DNA complex in mouse MC3T3-E1 cells transfected with dominant-negative mutant Src expression vector at 1 uM by RT-PCR; format: functional, cell-based
# Method in brief: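 BMP-2 promoter quantified by real-time PCR (45 cycles, 61 °C anneal), reported as IP-to-input Ct ratio. DN-Src by 3 μg vector, PP2 at 10 μM; ICI182780 and tamoxifen at indicated concentrations.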
# Osteoblast [6] = test: Effect on fibroblast growth factor 2 gene expression in rat primary osteoblast cells assessed as expression ratio of treated to untreated control by microarray analysis; format: functional
# [7] = Reversal of increase in pBMP2 expression in rat primary osteoblast cells transfected with dominant-negative mutant Src expression vector at 1 uM by luciferase method; format: functional, cell-based
# [8] = molecular target: RAC-alpha serine/threonine-protein kinase (Homo sapiens) (UniProt P31749); test: Inhibition of IGF-induced Akt phosphorylation in human MDA-MB-231 cells by Western blot; format: cell-based
# Method in brief: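 MDA-MB-231 cells, control or treated, stimulated with or without IGF; lysates analyzed by Western blot for Akt phosphorylation.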
# MC3T3-E1 [9] = test: Induction of ER association with BMP2 promoter in mouse MC3T3-E1 cells at 1 uM by ChiP assay; format: functional, cell-based
# Method in brief: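 MC3T3-E1 cells ± 1 μm, formaldehyde-fixed; ChIP with transcription factor antibodies and protein G magnetic beads; BMP-2 promoter quantified by real-time PCR (45 cycles); ratio of IP to input Ct values.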
# [10] = molecular target: T1, Estrogen receptor (Mus musculus) (UniProt P19785); test: Increase in DNA-binding activity of ERalpha in nuclear extracts of mouse MC3T3-E1 cells by electrophoretic mobility shift assays; format: cell-based
# T1 sequence (whole entry): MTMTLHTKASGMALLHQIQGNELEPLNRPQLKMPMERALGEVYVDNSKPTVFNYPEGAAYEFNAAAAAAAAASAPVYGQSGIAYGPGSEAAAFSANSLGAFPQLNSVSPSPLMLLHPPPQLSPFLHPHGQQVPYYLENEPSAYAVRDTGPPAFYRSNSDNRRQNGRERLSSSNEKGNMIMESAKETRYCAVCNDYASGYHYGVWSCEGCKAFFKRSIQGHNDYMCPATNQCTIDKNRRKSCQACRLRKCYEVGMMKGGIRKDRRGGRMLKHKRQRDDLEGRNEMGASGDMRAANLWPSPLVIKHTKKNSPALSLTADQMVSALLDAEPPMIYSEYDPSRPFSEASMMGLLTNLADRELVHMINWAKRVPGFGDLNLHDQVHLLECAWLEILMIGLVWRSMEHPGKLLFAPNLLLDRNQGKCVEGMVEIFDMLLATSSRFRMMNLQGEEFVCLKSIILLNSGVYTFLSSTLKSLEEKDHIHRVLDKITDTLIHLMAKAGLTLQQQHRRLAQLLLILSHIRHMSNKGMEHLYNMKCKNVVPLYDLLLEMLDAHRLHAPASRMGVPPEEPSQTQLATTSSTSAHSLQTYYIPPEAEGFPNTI
# Method in brief: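 MC3T3-E1 nuclear extracts incubated with 32P end-labeled ERα probe for 20 min at room temperature in 20 μl; 5-fold unlabeled competitor for specificity; 5% nondenaturing PAGE in Tris-borate-EDTA pH 8.3, autoradiography at –70 °C.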
# Osteoblast [11] = test: Effect on bone morphogenetic protein 5 gene expression in rat primary osteoblast cells assessed as expression ratio of treated to untreated control by microarray analysis; format: functional
# MC3T3-E1 [12] = test: Increase in BMP2 expression in mouse MC3T3-E1 cells expressing pBMP2delta3 mutant at 1 uM after 4 hrs by luciferase method relative to control; format: functional, cell-based
# Method in brief: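 MC3T3-E1 cells transfected with BMP-2 promoter–luciferase constructs (full promoter or deletions), treated with 1 μm or vehicle for 4 h; Dual-Luciferase assay; means ± S.D.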
# MDA-MB-231 = test: Antiproliferative activity against human MDA-MB-231 cells at 1 uM by flow cytometry; format: functional, cell-based
# Method in brief: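 Proliferation was measured by DNA flow cytometry. Incubations were run in triplicate across three separate experiments, and values are means ± S.D.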
# MC3T3-E1 [13] = test: Increase in osteocalcin levels in mouse MC3T3-E1 cells at 1 uM after 72 hrs by ELISA; format: functional, cell-based; method in brief: as §1
# Osteoblast [14] = test: Effect on bone morphogenetic protein 6 gene expression in rat primary osteoblast cells assessed as expression ratio of treated to untreated control by microarray analysis; format: functional
# [15] = molecular target: Forkhead box protein O3 (Homo sapiens) (UniProt O43524); test: Induction of FOXO3a activity in human MDA-MB-231 cells; format: cell-based
# [16] = molecular target: Alkaline phosphatase (Rattus norvegicus) (UniProt Q9JKS8); test: Inhibition of induction of ALP activity in rat primary osteoblast cells at 1 uM after 48 hrs in presence of noggin; format: cell-based
# Osteoblast [17] = test: Effect on vascular cell adhesion molecule 1 gene expression in rat primary osteoblast cells assessed as expression ratio of treated to untreated control by microarray analysis; format: functional
# Method in brief: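 GEArray Q series Mouse Osteogenesis cDNA array profiling osteogenic-differentiation genes in treated versus vehicle-treated primary osteoblasts.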
# Osteoblast [18] = test: Effect on cathepsin K gene expression in rat primary osteoblast cells assessed as expression ratio of treated to untreated control by microarray analysis; format: functional
# MG-63 [19] = test: Increase in osteocalcin mRNA levels in human MG63 cells at 1 uM after 72 hrs by RT-PCR; format: functional, cell-based
# Method in brief: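 Cells treated with 1 μm for 72 h; osteocalcin and osteopontin mRNA by RT-PCR, 30 cycles (95/52/72 °C, 1 min each), ethidium bromide–stained agarose gels; repeated at least twice from at least two cDNA preparations.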
# [20] = Reversal of increase in pBMP2 expression in mouse MC3T3-E1 cells at 1 uM by luciferase method in presence of PP2; format: functional, cell-based
# Method in brief: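 BMP-2 promoter activity measured by dual-luciferase assay and expressed relative to the untreated vector control.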
# MG-63 [21] = test: Increase in proliferation of human MG63 cells at 0.1 to 10 uM after 24 hr by flow cytometry; format: functional, cell-based
# Sequence of Forkhead box protein O3 (Homo sapiens) (O43524 whole entry): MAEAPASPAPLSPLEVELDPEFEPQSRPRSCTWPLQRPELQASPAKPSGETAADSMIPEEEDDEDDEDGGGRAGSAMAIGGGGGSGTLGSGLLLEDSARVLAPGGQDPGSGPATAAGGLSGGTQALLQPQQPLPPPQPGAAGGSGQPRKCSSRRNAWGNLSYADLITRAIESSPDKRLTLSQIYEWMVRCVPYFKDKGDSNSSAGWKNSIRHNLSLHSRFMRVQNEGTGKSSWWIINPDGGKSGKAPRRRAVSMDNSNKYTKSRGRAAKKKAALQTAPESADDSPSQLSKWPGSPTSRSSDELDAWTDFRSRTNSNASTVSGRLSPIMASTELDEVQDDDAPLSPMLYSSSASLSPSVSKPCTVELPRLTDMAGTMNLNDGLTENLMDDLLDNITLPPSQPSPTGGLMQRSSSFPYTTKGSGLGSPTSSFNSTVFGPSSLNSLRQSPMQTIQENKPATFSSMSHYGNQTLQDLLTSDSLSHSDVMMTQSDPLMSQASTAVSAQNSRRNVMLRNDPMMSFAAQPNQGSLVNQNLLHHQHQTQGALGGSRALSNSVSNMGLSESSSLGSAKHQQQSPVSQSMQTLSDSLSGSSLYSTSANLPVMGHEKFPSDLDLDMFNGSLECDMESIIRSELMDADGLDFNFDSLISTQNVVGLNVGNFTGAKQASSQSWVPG
# Sequence of RAC-alpha serine/threonine-protein kinase (Homo sapiens) (P31749 whole entry): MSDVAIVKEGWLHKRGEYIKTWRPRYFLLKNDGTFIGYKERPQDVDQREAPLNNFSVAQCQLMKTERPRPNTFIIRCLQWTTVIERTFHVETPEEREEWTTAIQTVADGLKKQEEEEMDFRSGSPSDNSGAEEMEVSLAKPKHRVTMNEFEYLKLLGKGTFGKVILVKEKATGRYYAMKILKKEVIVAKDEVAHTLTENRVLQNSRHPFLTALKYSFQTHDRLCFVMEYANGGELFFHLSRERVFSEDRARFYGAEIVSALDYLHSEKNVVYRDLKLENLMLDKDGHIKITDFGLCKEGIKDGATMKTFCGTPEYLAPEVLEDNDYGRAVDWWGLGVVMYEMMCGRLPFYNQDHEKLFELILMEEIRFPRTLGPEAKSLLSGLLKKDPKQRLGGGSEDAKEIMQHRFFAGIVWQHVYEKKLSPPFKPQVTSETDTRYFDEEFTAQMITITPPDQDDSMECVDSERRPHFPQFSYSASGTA
# Sequence of Alkaline phosphatase (Rattus norvegicus) (Q9JKS8 as listed by the source): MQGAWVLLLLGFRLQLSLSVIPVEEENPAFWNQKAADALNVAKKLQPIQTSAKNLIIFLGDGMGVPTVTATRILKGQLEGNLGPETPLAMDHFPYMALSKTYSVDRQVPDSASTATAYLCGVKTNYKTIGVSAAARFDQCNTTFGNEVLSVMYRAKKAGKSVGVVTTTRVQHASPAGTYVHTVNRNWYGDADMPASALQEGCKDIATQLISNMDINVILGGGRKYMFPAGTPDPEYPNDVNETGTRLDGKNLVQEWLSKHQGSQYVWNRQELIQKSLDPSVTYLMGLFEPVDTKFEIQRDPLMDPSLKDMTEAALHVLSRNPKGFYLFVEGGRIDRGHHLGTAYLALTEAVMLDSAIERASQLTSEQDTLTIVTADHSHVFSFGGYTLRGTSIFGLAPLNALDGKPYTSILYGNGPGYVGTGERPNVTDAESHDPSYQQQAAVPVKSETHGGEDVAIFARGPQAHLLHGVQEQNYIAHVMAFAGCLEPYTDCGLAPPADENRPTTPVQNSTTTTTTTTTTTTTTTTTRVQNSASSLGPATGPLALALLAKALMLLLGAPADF
structure (smiles),measurement,setting,value
Oc1ccc(/C=C/c2cc(O)cc(O)c2)cc1 [RESVERATROL],Activity,[1],Active
same,Activity,Rattus norvegicus,Active
same,Ratio,Osteoblast [2],4.02
same,Ratio,Osteoblast [3],2.35
same,Activity,MG-63 [4],Active
same,Activity,MC3T3-E1 [5],Active
same,Ratio,Osteoblast [6],2.76
same,Activity,[7],Active
same,Activity,[8],Active
same,Activity,MC3T3-E1 [9],Active
same,Activity,[10],Active
same,Ratio,Osteoblast [11],0.97
same,Activity,MC3T3-E1 [12],inactive
same,Activity,MDA-MB-231,Active
same,Activity,MC3T3-E1 [13],Active
same,Ratio,Osteoblast [14],3.38
same,Activity,[15],Active
same,Activity,[16],Active
same,Ratio,Osteoblast [17],0.46
same,Ratio,Osteoblast [18],5.6
same,Activity,MG-63 [19],Active
same,Activity,[20],Active
same,Activity,MG-63 [21],Active
